From PMC8204096 (Clinical & Translational Immunology, 2021) come the findings set out here.

Read-outs that look alike come from different tables or passages of the source. Some results are limits rather than exact numbers.

Data set [1] has as its system B cells in human whole blood. The experiment in a line: Anti-IgD-induced B-cell activation. The conditions noted are these: read-out: IC50, B-cell activation in whole blood, stimulated cells. The class given is cell-based.
Data set [2] has as its system B cells in mouse whole blood. The experiment in a line: Anti-IgD-induced B-cell activation. The settings on record: read-out: IC50, CD62L downregulation on B cells. The class given is cell-based.
The subject of data set [3] is B cells in whole blood of dosed healthy individuals. The data set can be described thus: Phase 1. The class given is in vivo, human. The method in brief:
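Heparinised whole blood from trial participants (test compound or placebo, BID) was stimulated with 0.1 μg mL−1 dextran-conjugated anti-IgD (IA6-2) for 18–24 h at 37°C/5% CO2. Samples were stained for CD19 and CD69, RBC-lysed and fixed. CD69 on CD19+, CD27− and CD27+ B cells was standardised with MESF beads. Inhibition was calculated relative to pre-dose samples.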

The subject of data set [4] is basophils in human whole blood. The data set can be described thus: FcεR-mediated basophil degranulation. The conditions noted are these: read-out: IC50, anti-IgE-mediated basophil degranulation (CD63). The class given is cell-based.
Data set [5] concerns CD19+ B cells from human PBMC. The data set can be described thus: Anti-IgD-induced B-cell activation. The conditions noted are these: read-out: IC50, CD69 induction on B cells. The class given is cell-based. The method, boiled down: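 PBMCs from healthy donors were isolated by density gradient. They were incubated for 30 min with titrating concentrations of test compound or DMSO, then stimulated overnight at 37°C with rabbit F(ab′)2 anti-human IgD (5 μg mL−1). After Fc block and staining for 30 min on ice, the frequency of CD69+ cells among CD19+ B cells was measured by flow cytometry.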

Data set [6] concerns B220+ mouse splenic B cells. The data set can be described thus: Anti-IgM-induced B-cell activation. The settings on record: read-out: IC50, CD69 induction on B cells. It is filed as cell-based. The method in brief: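 Splenic B cells were bead-isolated from OTII mice and pre-treated with test compound for 30 min at 37°C. They were incubated on ice with biotinylated goat F(ab′)2 anti-mouse IgM (10 μg mL−1, 15 min), then OVA-conjugated anti-biotin (10 min), with compound present throughout. They were co-cultured with dye-labelled CD4+ T cells for 72 h at 37°C. The frequency of CD69+ B220+ B cells was measured by flow cytometry.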

Data set [7] concerns CD4+ and CD8+ T cells from human PBMCs. The data set can be described thus: Anti-CD3/anti-CD28-mediated T-cell activation counter-screen. It is filed as cell-based. The conditions noted are these: anti-CD3 and anti-CD28 overnight, concentrations up to 10 μM. The method in brief: (§1)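 Human PBMCs were pre-treated for 30 min with titrating concentrations of test compound. They were then stimulated overnight at 37°C with soluble anti-CD28 (CD28.2, 5 μg mL−1) and plate-bound anti-CD3 (HIT3a, 0.5 µg mL−1). CD69 on CD4+ and CD8+ T cells and on CD19+ B cells was measured by flow cytometry.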
In general terms: The purpose of a counterscreen is to sort out artefacts and off-target activity.

The subject of the next data set is purified human B cells. The experiment in a line: Human B-cell proliferation. It is filed as cell-based. The conditions noted are these: 100 nM added at time of activation; TLR9 or anti-IgM/CD40L with IL-4 or IL-21. The method in brief:
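Healthy-donor B cells were enriched untouched and labelled with CFSE. Stimuli were CpG ODN 2006, or F(ab′)2 anti-IgM (1 µg mL−1), or anti-IgM/MEGACD40L (1 μg mL−1) with IL-4 or IL-21 (each 20 ng mL−1). Cells were cultured with or without 100 nm test compound in serum-free X-VIVO 10 for 3–5 days, then analysed by flow cytometry.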

In data set [8] the test system is mouse splenic B cells and OTII CD4+ T cells. The experiment in a line: BCR-mediated antigen presentation to T cells. It is filed as cell-based. The conditions noted are these: read-out: IC50, BCR-mediated antigen presentation to OVA323-339-specific T cells (T-cell proliferation).
The test system of data set [9] is CD19+ B cells from human PBMCs. The data set can be described thus: Antigen-independent B-cell activation by anti-CD3/anti-CD28-activated T cells. It is filed as cell-based. The method in brief:
as §1

The next data set concerns the target BTK (Mus musculus, UniProt P35991). The experiment in a line: in vivo.
Data set [10] deals with splenic germinal center B cells. The data set can be described thus: Sheep red blood cell thymus-dependent immunisation model. The class given is in vivo. The settings on record: mouse, 8 days BID, all doses tested. The method in brief:
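Mice were dosed orally BID at 10 mL kg−1 with test compound or vehicle from day 1 to day 9. On day 2 they received washed sheep red blood cells i.p. (2 × 10⁹ cells). Spleens were collected on day 9, 3 h after the last dose. Germinal centre B cells (CD3−CD19+B220+CD38lowGL7+CD95+) were enumerated by flow cytometry, with 8–20 mice per group.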

Data set [11] deals with NP-specific IgM antibody titres. The experiment in a line: NP-Ficoll T cell-independent. It is filed as in vivo. The settings on record: mouse, oral BID for 10 days.
The mark [12] stands for this setting: Homo sapiens, B-cell, read-out: average (± SD) CD69 inhibition at 24 h post-last dose.
The mark [13] stands for this setting: Homo sapiens, B-cell, read-out: pre-dose average CD69 inhibition in naïve B cells.

Usually inhibition stands for the drop in the measured response relative to a control, in per cent.

Chain of BTK (P35991 whole entry): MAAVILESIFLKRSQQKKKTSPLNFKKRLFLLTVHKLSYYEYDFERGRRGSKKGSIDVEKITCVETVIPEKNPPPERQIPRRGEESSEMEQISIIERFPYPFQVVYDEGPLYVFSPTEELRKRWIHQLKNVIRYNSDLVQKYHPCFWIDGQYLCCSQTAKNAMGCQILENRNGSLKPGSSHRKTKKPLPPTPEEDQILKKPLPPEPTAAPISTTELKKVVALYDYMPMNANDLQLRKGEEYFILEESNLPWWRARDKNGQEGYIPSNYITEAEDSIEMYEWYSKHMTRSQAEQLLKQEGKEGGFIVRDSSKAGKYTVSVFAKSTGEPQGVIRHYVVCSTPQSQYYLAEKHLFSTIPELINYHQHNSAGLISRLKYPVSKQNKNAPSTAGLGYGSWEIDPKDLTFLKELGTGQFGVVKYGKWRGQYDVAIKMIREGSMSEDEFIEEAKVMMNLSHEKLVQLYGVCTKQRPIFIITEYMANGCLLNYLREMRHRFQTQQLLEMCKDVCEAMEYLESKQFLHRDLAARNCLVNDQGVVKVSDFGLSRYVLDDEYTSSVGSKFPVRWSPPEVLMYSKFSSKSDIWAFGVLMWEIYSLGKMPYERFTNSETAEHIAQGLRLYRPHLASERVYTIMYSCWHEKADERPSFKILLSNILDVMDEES

In the case of `Cc1cc(-c2ccnc(Nc3cnn(C)c3)n2)ccc1CNC(=O)N1CC(OC(C)C)C1` [BIIB068], the IC50 in [1] came out at 3500 nM.

Regarding `Cn1cc(Nc2nccc(-c3ccc4c(c3)CN(C3COC3)CC[C@H]4NC(=O)c3cn(C(C)(C)C)nn3)n2)cn1` [BIIB091], the IC50 in [2] worked out at 40 ± 24 nM; in data set [4] it was 106 nM; in data set [5], 5.4 ± 0.5 nM; in data set [6], 16 ± 11 nM; in data set [8] it was 22 ± 8 nM; against BTK, 3.1 nM. In data set [3] (50 mg BID, 1 and 2 h post-dosing), the “inhibition of CD69 upregulation in naïve B cells” value is given as “complete”. Moreover, the inhibition at 50 mg in data set [3] (setting [12]) was -5.8%. The inhibition at 150 mg in data set [3] (setting [12]) was 19%; in data set [3] (setting [13]), no less than 90%. The inhibition at 300 mg in data set [3] (setting [12]) is -2.8%; in [3] (setting [13]), no less than 90%. In addition, the “inhibition of CD4+ or CD8+ T-cell activation (CD69)” value in [7] is recorded as “did not inhibit”. The “effect on B-cell proliferative responses” value in the data set on purified human B cells is listed as “potently blocked”. In [9], the “inhibition of T cell-dependent, antigen-independent B-cell activation (CD69)” value was “did not inhibit”. The “frequency of total splenic B cells” value in data set [10] is “unchanged”. Besides, in [11], the “ED50 for NP-specific IgM antibody titres” value was found to be 1.95 mg/kg.
